Experimental data gathered from unrelated publications.
pIC50: −log10 of the molar value.
Target: Acetylcholinesterase (ache, Electrophorus electricus, UniProt O42275)
Effect on: enzyme activity
Mode: inhibitor

`COP(=O)(OC)OC(C)=C1CCOC1=O` gave a pIC50 of under 3.00 (Ellman; pH 8).
`CC=C1[C@H]2C=C(C)C[C@]1(N)c1ccc(OC)nc1C2` gave a pIC50 of 5.44 (Ellman).
With `CC1(C)O[C@H]2CC(=O)OC[C@]23[C@H]2CC[C@@]4(C)[C@H](c5ccoc5)OC(=O)[C@H]5O[C@]54[C@]2(C)C(=O)C[C@@H]13` the pIC50 was 2.98 (Ellman).
With `O=C(NCCN1CCN(Cc2ccccc2)CC1)c1cc2ccccc2o1` the pIC50 was 4.73 (Ellman).
`CC=C1[C@H]2C=C(C)C[C@]1(N)c1cc(F)c(=O)[nH]c1C2` has a pIC50 of 5.91 (Ellman).
`C#CCNc1nc(NCCCC2CCN(Cc3ccccc3)CC2)c(C#N)cc1C#N` has a pIC50 of 8.33 (Ellman).
The pIC50 of `O=C(CNC(=S)NN=Cc1ccc([N+](=O)[O-])cc1)c1ccc(Cl)cc1` is reported as 3.47 (Ellman).
`CC=C1[C@H]2C=C(C)C[C@]1(N)c1cc(C#N)c(=O)[nH]c1C2` gave a pIC50 of 4.47 (Ellman).
For `O=C(CNC(=S)NN=Cc1ccc([N+](=O)[O-])cc1)c1ccc([N+](=O)[O-])cc1`, the pIC50 was 3.35 (Ellman).
`C#CCNC(=O)c1cc2ccc(N(CC)CC)cc2oc1=O` gave a pIC50 of under 4.30 (Ellman; pH 7.6).
For `Cc1c(C(=O)[C@H]2[C@H](c3c[nH]c4ccc(Br)cc34)[C@H]3CCCN3[C@]23C(=O)Nc2ccccc23)cnn1-c1ccccc1`, the pIC50 was under 4.00 (Ellman).
For `C#CCN(C)c1nc(NCCCCC2CCN(Cc3ccccc3)CC2)c(C#N)c(-c2ccccc2)c1C#N`, the pIC50 was 7.64 (Ellman).
`COc1cccc2cc(C(=O)NCCN3CCN(Cc4ccccc4)CC3)oc12` gave a pIC50 of 5.40 (Ellman).
With `Cc1c(C(=O)[C@H]2[C@H](c3cn(C)c4ccccc34)[C@H]3CCCN3[C@]23C(=O)Nc2cc(Cl)ccc23)cnn1-c1ccccc1` the pIC50 was under 4.00 (Ellman).
The pIC50 of `CC(C)=CCC/C(C)=C/COc1cc(O)cc(O)c1C(=O)c1ccccc1` is reported as 3.72.
For `CC=C1[C@H]2C=C(C)C[C@]1(N)c1cc(OCCCC)c(=O)[nH]c1C2`, the pIC50 was 3.96 (Ellman).
With `CC(C)c1cc(C(C)C)c(S(=O)(=O)NNC(=O)C(=O)NNS(=O)(=O)c2c(C(C)C)cc(C(C)C)cc2C(C)C)c(C(C)C)c1` the pIC50 was 5.37 (Ellman; with preincubation).
For `CC=C1[C@H]2C=C(C)C[C@]1(N)c1cc(O)c(=O)[nH]c1C2`, the pIC50 was 6.28 (Ellman).
For `Cc1c(C(=O)[C@H]2[C@H](c3cn(C)c4ccccc34)[C@H]3CSCN3[C@]23C(=O)Nc2cc(Cl)ccc23)cnn1-c1ccccc1`, the pIC50 was under 4.00 (Ellman).
`CC=C1[C@H]2C=C(C)C[C@]1(N)c1cc(OC)c(=O)[nH]c1C2` gave a pIC50 of 6.80 (Ellman).
For `Cc1c(C(=O)[C@H]2[C@H](c3c[nH]c4ccc(Br)cc34)CN(C)[C@]23C(=O)Nc2cc(Cl)ccc23)cnn1-c1ccccc1`, the pIC50 was 4.56 (Ellman).
